{"source": "ChEMBL document CHEMBL1131567", "about": "“Ethnobotanical-directed discovery of the antihyperglycemic properties of cryptolepine: its isolation from Cryptolepis sanguinolenta, synthesis, and in vitro and in vivo activities” (1998)", "key": {"[1]": {"tested_on": "Mus musculus", "experiment": "In vivo plasma glucose lowering in db/db mice, given at 100 mg/kg in mouse, after 24 hr"}, "[2]": {"species": "Mus musculus", "experiment": "Food intake in db/db Mice expressed as gram/mouse/day and the observation made is after 48 hr.", "format": "functional", "summary_of_the_method": "(§1)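 Male C57BL/Ks-db/db mice, 8-9 weeks old, housed 4/cage at 22 °C with chow and water ad libitum. Mice with tail-vein plasma glucose of 350-600 mg/dL were grouped at eight per group with matched mean glucose. Oral gavage once daily for 1 or 2 days at 30 or 100 mg/kg, with vehicle control. Body weight and cage food consumption measured after 24-27 h.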"}, "[3]": {"tested_on": "Mus musculus", "experiment": "Mean body weight expressed as grams/mouse at 0hrs, when given at 100 mg/kg", "format": "functional", "summary_of_the_method": "as §1"}, "[4]": {"tested_on": "Mus musculus", "experiment": "Mean body weight expressed as grams/mouse at 24hrs, when given at 100 mg/kg", "format": "functional", "summary_of_the_method": "as §1"}, "[5]": {"tested_on": "Mus musculus", "experiment": "In vivo plasma glucose lowering in db/db mice, given at 100 mg/kg in mouse, after 3 hr"}, "[6]": {"tested_on": "Mus musculus", "experiment": "Mean body weight expressed as grams/mouse (C57BL/ks) at 48hrs, when given at 30 mg/kg", "format": "functional", "summary_of_the_method": "(§2)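 Lean C57BL/ks mice dosed at 30 mg/kg/day, with vehicle control, n = 8. Plasma glucose measured predose and on day 3. Body weight recorded at 0, 24 and 48 h; food intake per mouse per day over 0-24 and 24-48 h. Vehicle comparison by Student's t-test.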"}, "[7]": {"tested_on": "Mus musculus", "experiment": "Mean body weight expressed as grams/mouse (C57BL/ks) at 0hrs, when given at 30 mg/kg", "format": "functional", "summary_of_the_method": "as §2"}, "[8]": {"tested_on": "Mus musculus", "experiment": "Effect when given at 30 mg/kg in (C57BL/ks) mouse,Predose", "format": "functional", "summary_of_the_method": "as §2"}, "[9]": {"tested_on": "Rattus norvegicus", "experiment": "[…] effect of drug administration on Body weight in Fructose fed STZ-treated rats, after 24 hr (Treatment group - Fructose/STZ + cryptoline HCl, 30 mg/kg)", "format": "functional", "details": "in the assay text read “on day 3” for “after 24 hr”", "summary_of_the_method": "(§3)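 Male Sprague-Dawley rats, 8 weeks old, given STZ 55 mg/kg iv and a 60% fructose diet for 1 week. Rats with serum glucose of 250-350 mg/dL were sorted into matched groups (n = 14). Oral gavage once daily for 3 days with vehicle or 30 mg/kg in 2% DMSO, 10 mL/kg. Noninjected chow-fed vehicle controls (n = 19). Body weight and cage food consumption recorded daily.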"}, "[10]": {"tested_on": "Mus musculus", "experiment": "Food intake in C57BL/ks Mice expressed as gram/mouse/day and the observation made at 0 -24 Hrs, when administered at a dose of 30 mg/kg", "format": "functional", "summary_of_the_method": "as §2"}, "[11]": {"tested_on": "Mus musculus", "experiment": "Food intake in db/db Mice expressed as gram/mouse/day and the observation made at 0 - 24 Hrs, in db/db mice administered at a dose of 20 mg/kg", "format": "functional"}, "[12]": {"tested_on": "Mus musculus", "experiment": "Effect when given at 30 mg/kg in (C57BL/ks) mouse, after day 3", "format": "functional", "summary_of_the_method": "as §2"}, "[13]": {"tested_on": "Mus musculus", "experiment": "Food intake in C57BL/ks Mice expressed as gram/mouse/day and the observation made at 24-48 Hrs, when administered at a dose of 30 mg/kg", "format": "functional", "summary_of_the_method": "as §2"}, "[14]": {"tested_on": "Mus musculus", "experiment": "Compound was evaluated for the in vivo effects on plasma glucose concentrations in db/db mice administered at a dose of 20 mg/kg mean body weight expressed as grams/mouse at 0 hr", "format": "functional"}, "[15]": {"tested_on": "Mus musculus", "experiment": "Mean body weight expressed as grams/mouse (C57BL/ks) at 24hrs, when given at 30 mg/kg", "format": "functional", "summary_of_the_method": "as §2"}, "[16]": {"tested_on": "Mus musculus", "experiment": "Food intake in db/db Mice expressed as gram/mouse/day and the observation made at 24 - 48 Hrs, in db/db mice administered at a dose of 20 mg/kg", "format": "functional"}, "[17]": {"species": "Mus musculus", "experiment": "Food intake in db/db Mice expressed as gram/mouse/day and the observed after 48 hr.", "format": "functional", "summary_of_the_method": "as §1"}, "[18]": {"tested_on": "Mus musculus", "experiment": "Effect when given at 30 mg/kg in (db/db)mice,3 days postdose", "format": "functional", "summary_of_the_method": "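db/db mice, eight per group with matched initial glucose, dosed orally by gavage once daily with vehicle or 30 mg/kg. Tail-vein blood taken predose and 3 h postdosing. Plasma glucose measured colorimetrically by glucose oxidase assay. Groups compared with vehicle by ANOVA and Fisher's post-hoc test.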"}, "[19]": {"tested_on": "Rattus norvegicus", "experiment": "[…] effect of drug administration on food consumption in Fructose fed STZ-treated rats (Treatment group - Fructose/STZ + cryptoline HCl, 30 mg/kg)", "format": "functional", "summary_of_the_method": "as §3"}, "[20]": {"tested_on": "Mus musculus", "experiment": "Compound was evaluated for the in vivo effects on plasma glucose concentrations in db/db mice administered at a dose of 20 mg/kg mean body weight expressed as grams/mouse at 24 hr", "format": "functional"}, "[21]": {"tested_on": "Rattus norvegicus", "experiment": "[…] effect of drug administration on Body weight in Fructose fed STZ-treated rats, pre dose ((Treatment group - Fructose/STZ + cryptoline HCl, 30 mg/kg)", "format": "functional", "summary_of_the_method": "as §3"}, "[22]": {"tested_on": "Mus musculus", "experiment": "Food intake in db/db Mice expressed as gram/mouse/day and the observation made at 0 - 24 Hrs, in db/db mice administered at a dose of 30 mg/kg", "format": "functional", "summary_of_the_method": "as §1"}, "[23]": {"tested_on": "Mus musculus", "experiment": "Food intake in db/db Mice expressed as gram/mouse/day and the observation made at 24 - 48 Hrs, in db/db mice administered at a dose of 30 mg/kg", "format": "functional", "summary_of_the_method": "as §1"}, "[24]": {"tested_on": "Mus musculus", "experiment": "Compound was evaluated for the in vivo effects on plasma glucose concentrations in db/db mice administered at a dose of 30 mg/kg mean body weight expressed as grams/mouse at 0 hr", "format": "functional", "summary_of_the_method": "as §1"}, "[25]": {"tested_on": "Mus musculus", "experiment": "Compound was evaluated for the in vivo effects on plasma glucose concentrations in db/db mice administered at a dose of 30 mg/kg mean body weight expressed as grams/mouse at 24 hr", "format": "functional", "summary_of_the_method": "as §1"}}, "note": "Where “and” joins values, the source holds several entries; their conditions need not be identical. Identical values can stand only once."}
{"molecule": "Cn1c2ccccc2c2nc3ccccc3cc21", "values": [{"measurement": "Change of predose", "setting": "[1]", "result": 14.1, "unit": "%"}, {"measurement": "Food intake", "setting": "[2]", "result": 4.4, "unit": "g mouse-1 day-1"}, {"measurement": "Mean body weight", "setting": "[3]", "result": 41.4, "unit": "g mouse-1"}, {"measurement": "Mean body weight", "setting": "[4]", "result": 42, "unit": "g mouse-1"}, {"measurement": "Change of predose", "setting": "[5]", "result": 15.3, "unit": "%"}]}
{"molecule": "C[n+]1c2ccccc2cc2[n-]c3ccccc3c21.Cl", "note": "[CRYPTOLEPINE HYDROCHLORIDE]", "values": [{"measurement": "Mean body weight", "setting": "[6]", "result": 22.7, "unit": "g mouse-1"}, {"measurement": "Mean body weight", "setting": "[7]", "result": 23.7, "unit": "g mouse-1"}, {"measurement": "Change of predose", "setting": "[8]", "result": 184, "unit": "mg/dL"}, {"measurement": "Body weight", "setting": "[9]", "result": 223, "unit": "g"}, {"measurement": "Food intake", "setting": "[10]", "result": 2.7, "unit": "g mouse-1 day-1"}, {"measurement": "Change of predose", "setting": "[1]", "result": -43.1, "unit": "%"}, {"measurement": "Food intake", "setting": "[11]", "result": 3.3, "unit": "g mouse-1 day-1"}, {"measurement": "Change of predose", "setting": "[12]", "result": 171, "unit": "mg/dL"}, {"measurement": "Food intake", "setting": "[13]", "result": 2.3, "unit": "g mouse-1 day-1"}, {"measurement": "Mean body weight", "setting": "[14]", "result": "38 g mouse-1 and 37.4 g mouse-1"}, {"measurement": "Mean body weight", "setting": "[15]", "result": 23.3, "unit": "g mouse-1"}, {"measurement": "Food intake", "setting": "[16]", "result": 3.8, "unit": "g mouse-1 day-1"}, {"measurement": "Food intake", "setting": "[17]", "result": 0.9, "unit": "g mouse-1 day-1"}, {"measurement": "Mean body weight", "setting": "[3]", "result": 41, "unit": "g mouse-1"}, {"measurement": "Change of predose", "setting": "[18]", "result": 358, "unit": "mg/dL"}, {"measurement": "Food intake", "setting": "[19]", "result": 18, "unit": "g/day"}, {"measurement": "Mean body weight", "setting": "[20]", "result": 37.9, "unit": "g mouse-1"}, {"measurement": "Body weight", "setting": "[21]", "result": 201, "unit": "g"}, {"measurement": "Food intake", "setting": "[22]", "result": 2.4, "unit": "g mouse-1 day-1"}, {"measurement": "Food intake", "setting": "[23]", "result": 2.4, "unit": "g mouse-1 day-1"}, {"measurement": "Mean body weight", "setting": "[4]", "result": 39.8, "unit": "g mouse-1"}, {"measurement": "Mean body weight", "setting": "[24]", "result": "37 g mouse-1 and 35.5 g mouse-1"}, {"measurement": "Change of predose", "setting": "[5]", "result": -16.4, "unit": "%"}, {"measurement": "Mean body weight", "setting": "[25]", "result": 36.9, "unit": "g mouse-1"}]}
{"molecule": "C[n+]1c2ccccc2cc2[n-]c3ccccc3c21", "note": "[CRYPTOLEPINE]", "values": [{"measurement": "Change of predose", "setting": "[1]", "result": -30, "unit": "%"}, {"measurement": "Food intake", "setting": "[2]", "result": 1, "unit": "g mouse-1 day-1"}, {"measurement": "Mean body weight", "setting": "[3]", "result": 39.4, "unit": "g mouse-1"}, {"measurement": "Mean body weight", "setting": "[4]", "result": 38.7, "unit": "g mouse-1"}, {"measurement": "Change of predose", "setting": "[5]", "result": -19.7, "unit": "%"}]}
{"molecule": "C[n+]1c2ccccc2cc2[nH]c3ccccc3c21.[I-]", "note": "[CRYPTOLEPTINE IODIDE]", "values": [{"measurement": "Change of predose", "setting": "[1]", "result": -22.5, "unit": "%"}, {"measurement": "Food intake", "setting": "[2]", "result": 1, "unit": "g mouse-1 day-1"}, {"measurement": "Mean body weight", "setting": "[3]", "result": 42.7, "unit": "g mouse-1"}, {"measurement": "Mean body weight", "setting": "[4]", "result": 41.9, "unit": "g mouse-1"}, {"measurement": "Change of predose", "setting": "[5]", "result": -11.5, "unit": "%"}]}
